Laboratory results: ChEMBL document CHEMBL4346654 (Eur J Med Chem, 2019)
Values after ≈ are worked out from the molar mass of the structure shown.

What was measured:
Format in all cases: functional
[1] = system: Staphylococcus aureus; assay: Antibacterial activity against MLS-resistant Staphylococcus aureus PU 32 expressing inducible ermA gene assessed as reduction in microbial growth by CLSI based two-fold broth dilution method
[2] = system: Streptococcus pneumoniae; assay: Antibacterial activity against erythromycin-susceptible Streptococcus pneumoniae ATCC49619 assessed as reduction in microbial growth by CLSI based two-fold broth dilution method
[3] = system: Streptococcus pneumoniae; assay: Bactericidal activity against erythromycin-susceptible Streptococcus pneumoniae ATCC49619 pretreated followed by subculture in absence of compound measured after 24 hrs
In short: (§1)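 Isolates were identified by 16S rDNA sequencing. MIC was determined by CLSI-recommended two-fold broth dilution. For MBC, samples from 1–8 fold MIC were transferred to culture medium and subcultured for 24 h without antibiotic.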

[4] = system: Haemophilus influenzae; assay: Antibacterial activity against azithromycin-susceptible Haemophilus influenzae ATCC 49247 assessed as reduction in microbial growth by CLSI based two-fold broth dilution method
[5] = system: Streptococcus pneumoniae; assay: Selectivity ratio of MBC to MIC for erythromycin-susceptible Streptococcus pneumoniae ATCC49619; in short: as §1
[6] = system: Streptococcus pneumoniae; assay: Antibacterial activity against Streptococcus pneumoniae 07P390 expressing constitutive ermB gene assessed as reduction in microbial growth by CLSI based two-fold broth dilution method
[7] = system: Streptococcus pneumoniae; assay: Antibacterial activity against penicillin-susceptible Streptococcus pneumoniae PU 09 expressing mef gene assessed as reduction in microbial growth by CLSI based two-fold broth dilution method
[8] = system: Streptococcus pneumoniae; assay: Bactericidal activity against penicillin-susceptible Streptococcus pneumoniae PU 09 expressing mef gene pretreated followed by subculture in absence of compound measured after 24 hrs; in short: as §1
[9] = system: Streptococcus pneumoniae; assay: Selectivity ratio of MBC to MIC for penicillin-susceptible Streptococcus pneumoniae PU 09 expressing mef gene; in short: as §1
[10] = system: Streptococcus pneumoniae; assay: Bactericidal activity against Streptococcus pneumoniae 07P390 expressing constitutive ermB gene pretreated followed by subculture in absence of compound measured after 24 hrs; in short: as §1
[11] = system: Streptococcus pneumoniae; assay: Selectivity ratio of MBC to MIC for Streptococcus pneumoniae 07P390 expressing constitutive ermB gene; in short: as §1
[12] = system: Haemophilus influenzae; assay: Bactericidal activity against azithromycin-susceptible Haemophilus influenzae ATCC 49247 pretreated followed by subculture in absence of compound measured after 24 hrs; in short: as §1
[13] = system: Haemophilus influenzae; assay: Selectivity ratio of MBC to MIC for azithromycin-susceptible Haemophilus influenzae ATCC 49247; in short: as §1
[14] = system: Streptococcus pyogenes; assay: Antibacterial activity against MLS-resistant Streptococcus pyogenes 01-968 expressing inducible ermB gene assessed as reduction in microbial growth by CLSI based two-fold broth dilution method
[15] = system: Streptococcus pyogenes; assay: Bactericidal activity against MLS-resistant Streptococcus pyogenes 01-968 expressing inducible ermB gene pretreated followed by subculture in absence of compound measured after 24 hrs
In short: (§2)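 MBC assay. Following MIC determination by CLSI standard two-fold broth dilution, samples at 1–8 fold MIC were transferred to fresh culture medium. They were subcultured for 24 h without antibiotic. Isolates were identified by 16S rDNA sequencing. S. aureus ATCC 29213 was used as a control strain.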

[16] = system: Streptococcus pyogenes; assay: Selectivity ratio of MBC to MIC for MLS-resistant Streptococcus pyogenes 01-968 expressing inducible ermB gene
In short: (§3)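 MBC/MIC ratio. MIC was measured by CLSI standard two-fold broth dilution. MBC was measured by transferring samples at 1–8 fold MIC to culture medium and subculturing for 24 h without antibiotic. Isolates were identified by 16S rDNA sequencing.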

[17] = system: Staphylococcus aureus; assay: Bactericidal activity against MLS/methicillin-resistant Staphylococcus aureus PU 32 expressing inducible ermA gene pretreated followed by subculture in absence of compound measured after 24 hrs; in short: as §2
[18] = system: Staphylococcus aureus; assay: Selectivity ratio of MBC to MIC for MLS/methicillin-resistant Staphylococcus aureus PU 32 expressing inducible ermA gene; in short: as §3
[19] = system: Staphylococcus aureus; assay: Antibacterial activity against MLS-resistant Staphylococcus aureus PU 20 expressing constitutive ermC gene assessed as reduction in microbial growth by CLSI based two-fold broth dilution method
[20] = system: Staphylococcus aureus; assay: Bactericidal activity against MLS-resistant Staphylococcus aureus PU 20 expressing constitutive ermC gene pretreated followed by subculture in absence of compound measured after 24 hrs; in short: as §2

Compound	MIC [1]	MIC [2]	MBC [3]	MIC [4]	Selectivity ratio [5]	MIC [6]	MIC [7]	MBC [8]	Selectivity ratio [9]	MBC [10]	Selectivity ratio [11]	MBC [12]	Selectivity ratio [13]	MIC [14]	MBC [15]	Selectivity ratio [16]	MBC [17]	Selectivity ratio [18]	MIC [19]	MBC [20]
CC[C@H]1OC(=O)[C@@](C)(F)C(=O)[C@H](C)[C@@H](O[C@@H]2O[C@H](C)C[C@H](N(C)C)[C@H]2O)[C@](C)(OC)C[C@@H](C)/C(=N\OC/C=C/c2ccc3[nH]cc(C(=O)O)c(=O)c3c2)[C@H](C)[C@H]2OC(=O)O[C@@]21C	2 µg/mL	0.125 µg/mL	0.125 µg/mL (≈ 0.143 µM)	32 µg/mL	1	4 µg/mL	2 µg/mL	4 µg/mL (≈ 4.58 µM)	2	16 µg/mL (≈ 18.3 µM)	4	32 µg/mL (≈ 36.6 µM)	1	0.016 µg/mL	> 0.125 µg/mL	>8	16 µg/mL (≈ 18.3 µM)	8	256 µg/mL	> 256 µg/mL
CC[C@H]1OC(=O)[C@@](C)(F)C(=O)[C@H](C)[C@@H](O[C@@H]2O[C@H](C)C[C@H](N(C)C)[C@H]2O)[C@](C)(OC)C[C@@H](C)/C(=N\OC/C=C/c2ccc3[nH]ccc(=O)c3c2)[C@H](C)[C@H]2OC(=O)O[C@@]21C	1 µg/mL	0.125 µg/mL	0.5 µg/mL (≈ 0.602 µM)	16 µg/mL	4	16 µg/mL	4 µg/mL	8 µg/mL (≈ 9.64 µM)	2	32 µg/mL (≈ 38.6 µM)	2	32 µg/mL (≈ 38.6 µM)	2	0.062 µg/mL	> 0.5 µg/mL	>8	> 8 µg/mL	>8	256 µg/mL	> 256 µg/mL
CC[C@H]1OC(=O)[C@@](C)(F)C(=O)[C@H](C)[C@@H](O[C@@H]2O[C@H](C)C[C@H](N(C)C)[C@H]2O)[C@](C)(OC)C[C@@H](C)/C(=N\OCC#Cc2cncc(C(=O)NC)c2)[C@H](C)[C@H]2OC(=O)O[C@@]21C	0.5 µg/mL	0.125 µg/mL	0.25 µg/mL (≈ 0.305 µM)	8 µg/mL	2	32 µg/mL	1 µg/mL	1 µg/mL (≈ 1.22 µM)	1	> 32 µg/mL		16 µg/mL (≈ 19.5 µM)	2	0.062 µg/mL	> 0.5 µg/mL	>8	> 4 µg/mL	>8	256 µg/mL	> 256 µg/mL
CC[C@H]1OC(=O)[C@@](C)(F)C(=O)[C@H](C)[C@@H](O[C@@H]2O[C@H](C)C[C@H](N(C)C)[C@H]2O)[C@](C)(OC/C=C/c2cncc(C(N)=O)c2)C[C@@H](C)/C(=N\OC)[C@H](C)[C@H]2OC(=O)O[C@@]21C	0.125 µg/mL	0.062 µg/mL	0.125 µg/mL (≈ 0.155 µM)	4 µg/mL	2	0.5 µg/mL	2 µg/mL	8 µg/mL (≈ 9.91 µM)	4	4 µg/mL (≈ 4.96 µM)	8	8 µg/mL (≈ 9.91 µM)	2	0.031 µg/mL	> 0.25 µg/mL	>8	> 1 µg/mL	>8	> 256 µg/mL	
CC[C@H]1OC(=O)[C@@](C)(F)C(=O)[C@H](C)[C@@H](O[C@@H]2O[C@H](C)C[C@H](N(C)C)[C@H]2O)[C@](C)(OC/C=C/c2cncc(C(=O)O)c2)C[C@@H](C)/C(=N\OC)[C@H](C)[C@H]2OC(=O)O[C@@]21C	2 µg/mL	0.25 µg/mL	0.5 µg/mL (≈ 0.619 µM)	8 µg/mL	2	1 µg/mL	32 µg/mL	> 32 µg/mL		4 µg/mL (≈ 4.95 µM)	4	8 µg/mL (≈ 9.9 µM)	1	0.125 µg/mL	> 1 µg/mL	>8	> 16 µg/mL	>8	> 256 µg/mL	
CC[C@H]1OC(=O)[C@@](C)(F)C(=O)[C@H](C)[C@@H](O[C@@H]2O[C@H](C)C[C@H](N(C)C)[C@H]2O)[C@](C)(OC/C=C/c2ccc3ncc(C(=O)O)cc3c2)C[C@@H](C)/C(=N\OC)[C@H](C)[C@H]2OC(=O)O[C@@]21C	0.062 µg/mL	0.031 µg/mL	0.062 µg/mL (≈ 0.0723 µM)	4 µg/mL	2	0.5 µg/mL	8 µg/mL	16 µg/mL (≈ 18.6 µM)	2	4 µg/mL (≈ 4.66 µM)	8	8 µg/mL (≈ 9.32 µM)	2	≤ 0.008 µg/mL	> 0.062 µg/mL	>8	0.5 µg/mL (≈ 0.583 µM)	8	> 256 µg/mL	
CC[C@H]1OC(=O)[C@@](C)(F)C(=O)[C@H](C)[C@@H](O[C@@H]2O[C@H](C)C[C@H](N(C)C)[C@H]2O)[C@](C)(OC)C[C@@H](C)/C(=N\OC/C=C/c2cncc(C(N)=O)c2)[C@H](C)[C@H]2OC(=O)O[C@@]21C	0.25 µg/mL	0.031 µg/mL	0.031 µg/mL (≈ 0.0384 µM)	8 µg/mL	1	32 µg/mL	0.5 µg/mL	1 µg/mL (≈ 1.24 µM)	2	> 32 µg/mL		16 µg/mL (≈ 19.8 µM)	2	0.062 µg/mL	> 0.5 µg/mL	>8	> 2 µg/mL	>8	256 µg/mL	> 256 µg/mL
CC[C@H]1OC(=O)[C@@](C)(F)C(=O)[C@H](C)[C@@H](O[C@@H]2O[C@H](C)C[C@H](N(C)C)[C@H]2O)[C@](C)(OC)C[C@@H](C)/C(=N\OC/C=C/c2cncc(O)c2)[C@H](C)[C@H]2OC(=O)O[C@@]21C	0.25 µg/mL	0.125 µg/mL	0.5 µg/mL (≈ 0.641 µM)	16 µg/mL	4	32 µg/mL	2 µg/mL	4 µg/mL (≈ 5.13 µM)	2	> 32 µg/mL		16 µg/mL (≈ 20.5 µM)	1	0.062 µg/mL	> 0.5 µg/mL	>8	> 2 µg/mL	>8	256 µg/mL	> 256 µg/mL
CC[C@H]1OC(=O)[C@@](C)(F)C(=O)[C@H](C)[C@@H](O[C@@H]2O[C@H](C)C[C@H](N(C)C)[C@H]2O)[C@](C)(OC/C=C/c2ccc3[nH]cc(C(=O)O)c(=O)c3c2)C[C@@H](C)/C(=N\OC)[C@H](C)[C@H]2OC(=O)O[C@@]21C	0.5 µg/mL	0.062 µg/mL	0.062 µg/mL (≈ 0.0709 µM)	8 µg/mL	1	0.5 µg/mL	2 µg/mL	4 µg/mL (≈ 4.58 µM)	2	4 µg/mL (≈ 4.58 µM)	8	16 µg/mL (≈ 18.3 µM)	2	0.031 µg/mL	0.062 µg/mL (≈ 0.0709 µM)	2	2 µg/mL (≈ 2.29 µM)	4	> 256 µg/mL	
